The target of test [1] is Lysophosphatidylcholine acyltransferase 1 (Homo sapiens) (UniProt Q8NF37). In words: Binding affinity to LPCAT1 in human NCI-H358 cells at 1 uM by mass spectrometry based pull down assay. It counts as cell-based.
Test [2] has as its target Phospholipid hydroperoxide glutathione peroxidase GPX4 (Homo sapiens) (UniProt P36969). In words: Binding affinity to GPX4 in human NCI-H23 cells at 1 uM by mass spectrometry based pull down assay. It counts as cell-based.
The target in test [3] is Signal recognition particle subunit SRP54 (Homo sapiens) (UniProt P61011). Kind of test: Binding affinity to SRP54 in human NCI-H358 cells at 1 uM by mass spectrometry based pull down assay. It counts as cell-based.
For test [4], the target named is T1, 80S Ribosome (Homo sapiens) (UniProt P08865+P42677+P62753+P15880+P23396+P61247+P62701+P22090+P46782+P62081+P62241+P46781+P46783+P62280+P25398+P62277+P62263+P62841+P62244+P62249+P08708+P62269+P39019+P60866+P63220+P62266+P62847+P62851+P62854+P62979+P62857+P62273+P62861+P39023+P36578+P46777+Q02878+P18124+P62424+P62917+P32969+P27635+P62906+P62913+P30050+P26373+P40429+P50914+P61313+P18621+Q07020+Q02543+P84098+P46778+P35268+P62829+P62750+P83731+P61254+P61353+P46776+P46779+P47914+P62888+P62899+P62910+P49207+P42766+P18077+Q9Y3U8+P83881+P61927+P61513+P63173+P62891+P62945+P05388+P05386). Kind of test: Binding affinity to RPL19 in human NCI-H358 cells at 1 uM by mass spectrometry based pull down assay. In kind it is cell-based.

Test [5] has as its target Importin-5 (Homo sapiens) (UniProt O00410). In words: Binding affinity to IPO5 in human NCI-H358 cells at 1 uM by mass spectrometry based pull down assay. In kind it is cell-based.
The target of test [6] is Glycogen synthase kinase-3 alpha (Homo sapiens) (UniProt P49840). Kind of test: Binding affinity to GSK3A in human NCI-H23 cells at 1 uM by mass spectrometry based pull down assay. It counts as cell-based.
In test [7] the target is Heterogeneous nuclear ribonucleoprotein H2 (Homo sapiens) (UniProt P55795). Kind of test: Binding affinity to HNRNPH2 in human NCI-H358 cells at 1 uM by mass spectrometry based pull down assay. It counts as cell-based.
Test [8] concerns the target ADP/ATP translocase 2 (Homo sapiens) (UniProt P05141). Kind of test: Binding affinity to SLC25A5 in human NCI-H23 cells at 1 uM by mass spectrometry based pull down assay. In kind it is cell-based.
Test [9] has as its target T1, 80S Ribosome (Homo sapiens). In words: Binding affinity to RPL23A in human NCI-H358 cells at 1 uM by mass spectrometry based pull down assay. It counts as cell-based.
For test [10], the target named is DnaJ homolog subfamily A member 1 (Homo sapiens) (UniProt P31689). In words: Binding affinity to DNAJA1 in human NCI-H358 cells at 1 uM by mass spectrometry based pull down assay. In kind it is cell-based.
Test [11] concerns the target RuvB-like 1 (Homo sapiens) (UniProt Q9Y265). Kind of test: Binding affinity to RUVBL1 in human NCI-H23 cells at 1 uM by mass spectrometry based pull down assay. It counts as cell-based.
The target of test [12] is Small ribosomal subunit protein mS23 (Homo sapiens) (UniProt Q9Y3D9). Kind of test: Binding affinity to MRPS23 in human NCI-H358 cells at 1 uM by mass spectrometry based pull down assay. In kind it is cell-based.
Test [13] concerns the target Mitogen-activated protein kinase 1 (Homo sapiens) (UniProt P28482). Kind of test: Binding affinity to MAPK1 in human NCI-H23 cells at 1 uM by mass spectrometry based pull down assay. It counts as cell-based.
The target in test [14] is Clathrin light chain A (Homo sapiens) (UniProt P09496). In words: Binding affinity to CLTA in human NCI-H358 cells at 1 uM by mass spectrometry based pull down assay. In kind it is cell-based.
Test [15] deals with Mitogen-activated protein kinase 3 (Homo sapiens) (UniProt P27361). In words: Binding affinity to MAPK3 in human NCI-H358 cells at 1 uM by mass spectrometry based pull down assay. In kind it is cell-based.
The target of test [16] is T1, 80S Ribosome (Homo sapiens). Kind of test: Binding affinity to RPL31 in human NCI-H23 cells at 1 uM by mass spectrometry based pull down assay. It counts as cell-based.
Test [17] has as its target 14-3-3 protein theta (Homo sapiens) (UniProt P27348). Kind of test: Binding affinity to YWHAQ in human NCI-H23 cells at 1 uM by mass spectrometry based pull down assay. In kind it is cell-based.
The target of test [18] is T2, Dual specificity mitogen-activated protein kinase kinase 4 (Homo sapiens) (UniProt P45985).
T2 sequence (whole entry): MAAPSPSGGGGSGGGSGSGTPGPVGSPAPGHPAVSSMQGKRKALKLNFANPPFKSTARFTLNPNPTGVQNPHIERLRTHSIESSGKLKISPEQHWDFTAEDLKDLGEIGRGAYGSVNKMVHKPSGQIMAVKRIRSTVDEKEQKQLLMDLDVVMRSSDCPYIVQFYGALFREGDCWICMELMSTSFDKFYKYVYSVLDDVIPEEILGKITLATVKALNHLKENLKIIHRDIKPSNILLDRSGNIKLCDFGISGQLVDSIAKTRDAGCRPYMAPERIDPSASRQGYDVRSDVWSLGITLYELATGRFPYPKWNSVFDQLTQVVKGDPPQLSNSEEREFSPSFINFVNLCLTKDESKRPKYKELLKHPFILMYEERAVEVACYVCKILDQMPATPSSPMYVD
Kind of test: Binding affinity to MAP2K4 in human NCI-H23 cells at 1 uM by mass spectrometry based pull down assay. In kind it is cell-based.

The target in test [19] is Prefoldin subunit 2 (Homo sapiens) (UniProt Q9UHV9). Kind of test: Binding affinity to PFDN2 in human NCI-H23 cells at 1 uM by mass spectrometry based pull down assay. It counts as cell-based.
The subject of another test is NCI-H23. In words: Binding affinity to PTGES3L-AARSD1 in human NCI-H23 cells at 1 uM by mass spectrometry based pull down assay. In kind it is cell-based.
The target in test [20] is DnaJ homolog subfamily A member 2 (Homo sapiens) (UniProt O60884). Kind of test: Binding affinity to DNAJA2 in human NCI-H23 cells at 1 uM by mass spectrometry based pull down assay. In kind it is cell-based.
For test [21], the target named is Platelet-derived growth factor receptor beta (Homo sapiens) (UniProt P09619). In words: Inhibition of human PDGFRB (582 to 1009 residues) expressed in bacterial expression system assessed as enzyme activity at 10 uM by KINOMEScan assay relative to control. Details: scale not given: the % may be the effect or the level left. The procedure, abridged:
(§1)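 In vitro ATP-site competition binding assay across a panel of 456 kinases, with compound tested at 1 and 10 μM.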

In test [22] the target is Serine/threonine-protein kinase 36 (Homo sapiens) (UniProt Q9NRP7). In words: Inhibition of human STK36 (1 to 271 residues) expressed in bacterial expression system assessed as enzyme activity at 1 uM by KINOMEScan assay relative to control. Further details: scale not given: the % may be the effect or the level left. Put shortly: as §1
Test [23] concerns the target Mitogen-activated protein kinase kinase kinase 11 (Homo sapiens) (UniProt Q16584). Kind of test: Inhibition of MLK3 in human SKCO1 cells at 1 uM after 4 hrs using biotin labeled DLKSNNILLLQPIESDDMEHK probe by mass-spectrometric analysis relative to control. It counts as cell-based.

The source made the active and inactive calls. The rule behind the calls is not given here.

Chain of Platelet-derived growth factor receptor beta (Homo sapiens) (P09619 whole entry, the tested form may be a part): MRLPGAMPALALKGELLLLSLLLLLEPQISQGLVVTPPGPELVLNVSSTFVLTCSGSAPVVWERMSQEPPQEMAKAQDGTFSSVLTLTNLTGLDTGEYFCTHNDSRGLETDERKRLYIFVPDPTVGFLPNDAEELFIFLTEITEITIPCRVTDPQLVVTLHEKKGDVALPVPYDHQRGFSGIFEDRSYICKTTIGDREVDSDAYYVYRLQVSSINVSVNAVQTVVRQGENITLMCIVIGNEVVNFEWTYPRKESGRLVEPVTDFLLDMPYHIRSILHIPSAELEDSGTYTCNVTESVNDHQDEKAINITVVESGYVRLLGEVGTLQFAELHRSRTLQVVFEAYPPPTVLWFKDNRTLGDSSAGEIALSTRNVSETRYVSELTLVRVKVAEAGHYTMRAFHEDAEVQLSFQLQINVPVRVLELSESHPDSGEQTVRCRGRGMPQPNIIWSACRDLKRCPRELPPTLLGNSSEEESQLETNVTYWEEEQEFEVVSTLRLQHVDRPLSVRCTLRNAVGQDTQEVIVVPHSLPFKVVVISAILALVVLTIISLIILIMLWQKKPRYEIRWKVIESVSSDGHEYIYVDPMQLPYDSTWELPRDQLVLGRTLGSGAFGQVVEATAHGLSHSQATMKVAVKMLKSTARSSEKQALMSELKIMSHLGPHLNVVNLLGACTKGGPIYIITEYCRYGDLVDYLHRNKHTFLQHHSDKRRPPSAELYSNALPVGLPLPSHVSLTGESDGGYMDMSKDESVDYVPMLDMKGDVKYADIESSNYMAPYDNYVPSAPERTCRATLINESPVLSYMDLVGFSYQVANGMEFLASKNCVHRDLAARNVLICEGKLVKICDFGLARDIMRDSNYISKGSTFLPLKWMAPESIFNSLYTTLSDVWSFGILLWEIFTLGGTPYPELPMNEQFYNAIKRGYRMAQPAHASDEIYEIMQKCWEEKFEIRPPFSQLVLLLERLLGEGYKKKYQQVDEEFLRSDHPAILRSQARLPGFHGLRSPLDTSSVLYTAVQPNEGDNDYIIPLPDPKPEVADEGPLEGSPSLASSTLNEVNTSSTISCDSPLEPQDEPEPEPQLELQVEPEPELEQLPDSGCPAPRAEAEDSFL
Chain of 14-3-3 protein theta (Homo sapiens) (P27348 whole entry): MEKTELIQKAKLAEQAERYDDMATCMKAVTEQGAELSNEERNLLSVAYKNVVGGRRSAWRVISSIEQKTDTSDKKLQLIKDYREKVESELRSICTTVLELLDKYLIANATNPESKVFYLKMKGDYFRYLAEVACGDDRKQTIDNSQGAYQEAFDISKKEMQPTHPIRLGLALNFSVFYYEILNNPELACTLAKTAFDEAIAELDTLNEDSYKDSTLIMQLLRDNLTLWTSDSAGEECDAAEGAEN
Chain of Glycogen synthase kinase-3 alpha (Homo sapiens) (P49840 2-483 limits assumed): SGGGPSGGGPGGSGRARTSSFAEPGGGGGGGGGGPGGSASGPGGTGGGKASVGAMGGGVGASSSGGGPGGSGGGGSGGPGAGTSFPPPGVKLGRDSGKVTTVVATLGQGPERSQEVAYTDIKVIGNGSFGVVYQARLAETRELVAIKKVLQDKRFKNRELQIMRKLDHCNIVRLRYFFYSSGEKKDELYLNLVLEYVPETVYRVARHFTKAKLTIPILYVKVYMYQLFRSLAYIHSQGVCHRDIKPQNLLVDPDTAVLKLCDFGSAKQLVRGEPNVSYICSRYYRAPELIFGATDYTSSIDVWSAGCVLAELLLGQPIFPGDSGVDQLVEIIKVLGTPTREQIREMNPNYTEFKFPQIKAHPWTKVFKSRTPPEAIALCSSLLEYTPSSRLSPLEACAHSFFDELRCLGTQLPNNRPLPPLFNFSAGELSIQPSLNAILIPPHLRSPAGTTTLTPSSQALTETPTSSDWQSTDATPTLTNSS
Chain of Lysophosphatidylcholine acyltransferase 1 (Homo sapiens) (Q8NF37 whole entry): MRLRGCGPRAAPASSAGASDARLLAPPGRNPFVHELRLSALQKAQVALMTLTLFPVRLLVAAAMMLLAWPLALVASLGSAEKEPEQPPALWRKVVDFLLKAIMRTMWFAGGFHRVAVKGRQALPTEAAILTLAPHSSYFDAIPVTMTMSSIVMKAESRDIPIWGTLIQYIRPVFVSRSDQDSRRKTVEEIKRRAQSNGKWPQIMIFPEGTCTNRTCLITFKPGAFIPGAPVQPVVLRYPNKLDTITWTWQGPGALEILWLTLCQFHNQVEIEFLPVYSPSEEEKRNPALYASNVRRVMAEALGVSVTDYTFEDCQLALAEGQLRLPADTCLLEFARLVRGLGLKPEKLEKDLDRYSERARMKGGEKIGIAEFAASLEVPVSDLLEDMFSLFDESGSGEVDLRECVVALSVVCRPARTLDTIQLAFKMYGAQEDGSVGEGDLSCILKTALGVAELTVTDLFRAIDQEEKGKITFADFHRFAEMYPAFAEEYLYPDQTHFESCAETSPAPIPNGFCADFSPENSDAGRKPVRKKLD
Chain of Mitogen-activated protein kinase 3 (Homo sapiens) (P27361 whole entry): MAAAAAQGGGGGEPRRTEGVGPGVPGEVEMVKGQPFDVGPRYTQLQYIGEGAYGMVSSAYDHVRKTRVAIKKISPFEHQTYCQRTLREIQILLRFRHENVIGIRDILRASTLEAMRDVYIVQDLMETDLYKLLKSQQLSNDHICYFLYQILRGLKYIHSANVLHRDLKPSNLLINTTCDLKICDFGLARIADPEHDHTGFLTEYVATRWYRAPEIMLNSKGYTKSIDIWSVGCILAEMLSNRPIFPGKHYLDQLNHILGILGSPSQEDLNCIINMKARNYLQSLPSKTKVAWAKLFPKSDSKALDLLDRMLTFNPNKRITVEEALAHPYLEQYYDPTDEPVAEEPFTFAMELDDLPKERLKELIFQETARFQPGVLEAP
Chain of Prefoldin subunit 2 (Homo sapiens) (Q9UHV9 whole entry): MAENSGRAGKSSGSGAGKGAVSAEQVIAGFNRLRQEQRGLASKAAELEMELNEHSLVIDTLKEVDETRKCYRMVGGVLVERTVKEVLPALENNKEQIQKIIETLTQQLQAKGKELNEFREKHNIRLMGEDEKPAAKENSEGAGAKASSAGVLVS
Chain of ADP/ATP translocase 2 (Homo sapiens) (P05141 whole entry): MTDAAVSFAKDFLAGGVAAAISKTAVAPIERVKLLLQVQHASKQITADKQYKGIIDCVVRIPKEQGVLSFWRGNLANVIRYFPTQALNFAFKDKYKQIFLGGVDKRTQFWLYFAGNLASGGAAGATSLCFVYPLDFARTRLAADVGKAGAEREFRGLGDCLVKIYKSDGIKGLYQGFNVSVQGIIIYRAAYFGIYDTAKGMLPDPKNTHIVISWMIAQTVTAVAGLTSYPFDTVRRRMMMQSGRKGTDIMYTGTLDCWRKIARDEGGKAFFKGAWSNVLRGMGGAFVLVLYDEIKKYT
Chain of Importin-5 (Homo sapiens) (O00410 whole entry): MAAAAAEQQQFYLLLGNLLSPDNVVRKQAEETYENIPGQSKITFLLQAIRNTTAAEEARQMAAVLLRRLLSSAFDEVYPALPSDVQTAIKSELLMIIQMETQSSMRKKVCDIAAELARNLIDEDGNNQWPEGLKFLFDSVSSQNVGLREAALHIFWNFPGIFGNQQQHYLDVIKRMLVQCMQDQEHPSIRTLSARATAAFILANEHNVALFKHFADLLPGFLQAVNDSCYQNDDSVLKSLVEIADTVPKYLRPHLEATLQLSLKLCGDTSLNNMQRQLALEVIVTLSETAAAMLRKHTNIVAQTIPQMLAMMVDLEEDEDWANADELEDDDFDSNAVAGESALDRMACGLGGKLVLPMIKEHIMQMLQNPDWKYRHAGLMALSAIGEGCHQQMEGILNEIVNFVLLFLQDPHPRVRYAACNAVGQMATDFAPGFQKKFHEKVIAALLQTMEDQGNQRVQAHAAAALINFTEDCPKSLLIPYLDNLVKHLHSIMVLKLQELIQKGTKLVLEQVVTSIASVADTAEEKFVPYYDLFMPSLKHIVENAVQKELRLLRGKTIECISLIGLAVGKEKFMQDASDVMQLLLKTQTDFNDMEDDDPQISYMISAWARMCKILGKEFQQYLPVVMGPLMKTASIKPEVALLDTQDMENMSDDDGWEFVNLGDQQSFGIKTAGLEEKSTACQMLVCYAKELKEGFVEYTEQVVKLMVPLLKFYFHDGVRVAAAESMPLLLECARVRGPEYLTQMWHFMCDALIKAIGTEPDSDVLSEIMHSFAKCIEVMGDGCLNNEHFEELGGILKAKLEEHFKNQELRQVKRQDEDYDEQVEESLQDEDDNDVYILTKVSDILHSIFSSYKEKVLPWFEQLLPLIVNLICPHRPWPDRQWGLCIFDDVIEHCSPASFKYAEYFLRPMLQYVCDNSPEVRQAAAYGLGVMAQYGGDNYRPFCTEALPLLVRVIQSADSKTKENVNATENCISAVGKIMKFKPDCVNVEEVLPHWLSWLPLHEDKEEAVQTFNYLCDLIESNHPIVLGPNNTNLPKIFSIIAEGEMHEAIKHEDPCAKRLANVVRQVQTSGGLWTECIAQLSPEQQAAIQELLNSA
Chain of DnaJ homolog subfamily A member 1 (Homo sapiens) (P31689 whole entry): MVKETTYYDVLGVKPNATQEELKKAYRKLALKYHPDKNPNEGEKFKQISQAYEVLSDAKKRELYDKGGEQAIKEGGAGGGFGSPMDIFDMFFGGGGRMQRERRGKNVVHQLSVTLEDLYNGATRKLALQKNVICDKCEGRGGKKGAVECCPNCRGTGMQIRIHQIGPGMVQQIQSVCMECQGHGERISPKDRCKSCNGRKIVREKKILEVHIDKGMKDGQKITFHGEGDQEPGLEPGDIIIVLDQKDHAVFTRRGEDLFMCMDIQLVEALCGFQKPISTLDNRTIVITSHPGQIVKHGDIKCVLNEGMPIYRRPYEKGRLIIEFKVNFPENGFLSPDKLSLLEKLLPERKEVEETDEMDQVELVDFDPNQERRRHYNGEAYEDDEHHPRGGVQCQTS
Chain of Clathrin light chain A (Homo sapiens) (P09496 whole entry): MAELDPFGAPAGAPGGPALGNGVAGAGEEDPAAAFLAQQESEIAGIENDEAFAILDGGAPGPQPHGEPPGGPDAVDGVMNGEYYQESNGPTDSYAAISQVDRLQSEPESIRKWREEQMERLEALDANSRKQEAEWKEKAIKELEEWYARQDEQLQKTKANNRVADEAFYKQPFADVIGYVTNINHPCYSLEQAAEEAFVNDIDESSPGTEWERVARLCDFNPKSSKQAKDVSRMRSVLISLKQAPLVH

For `C=CC(=O)Nc1ccccc1Nc1nc(Nc2ccc(N3CCN(CCOCCOCCOCCNC(=O)CCCC[C@@H]4SC[C@@H]5NC(=O)N[C@@H]54)CC3)cc2)ncc1Cl`, the result in test [1], in test [2], in test [3], in test [4], in test [5] and in test [6] was Active. Also, the outcome in test [7], in test [8], in [9], in [10], in test [11] and in [12] was Active. The result in [13], in test [14], in [15], in [16], in test [17] and in test [18] was Active. Moreover, the outcome (in test [19]; in the test with NCI-H23; in [20]) was Active.
As to `COc1cc(O)c2c(c1)/C=C/C[C@H](O)[C@H](O)C(=O)/C=C\C[C@H](C)OC2=O`, the results for the Activity in test [21] and in [22] were 0.05% and 7.1%, respectively. In [23], the inhibition is -1.7%.

As a reminder, the inhibition is the drop in the measured response relative to a control, in per cent.

For the origin of these results see ChEMBL document CHEMBL4118021, “Studies of TAK1-centered polypharmacology with novel covalent TAK1 inhibitors” (Bioorg Med Chem, 2017).
